# Only some compounds are listed: those with a hit (about 3.7% of all), similar ones and a draw of the others.
# 14-3-3 Bad inh: disrupts binding of bovine 14-3-3 zeta to phospho-Bad peptide; inhibition, % at 21.7 µM; TR-FRET 14-3-3zeta/Dy647-pBad peptide displacement, 1 h; AID 781; actives 0.71% (n = 220,000);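 active = inhibition above about 70%, limit read from the data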;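 note: 0% = full 14-3-3 plus peptide FRET controls and 100% = background without 14-3-3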
# RBBP9 inh: human RBBP9 hydrolase inhibition; recombinant RBBP9, FP-Rh probe fluorescence polarization; inhibition, % at 7.94 µM; actives 0.2% (n = 220,000);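 active = inhibition above the campaign mean of all tested compounds plus 3 SD, cut at about 14% in these data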;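 note: plate controls were DMSO wells with RBBP9 for no effect and wells lacking RBBP9 protein for full effect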
# Target sequence (O75884 whole entry, looked up): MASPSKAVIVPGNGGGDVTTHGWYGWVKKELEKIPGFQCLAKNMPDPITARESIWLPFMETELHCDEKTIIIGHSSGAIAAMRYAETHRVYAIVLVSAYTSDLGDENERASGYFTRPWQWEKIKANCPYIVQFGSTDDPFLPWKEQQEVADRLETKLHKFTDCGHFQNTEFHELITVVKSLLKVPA
#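 Measured by – fluorescence polarization · Test system – RBBP9 protein · Input – 2.5 µM RBBP9 dispensing solution, before mixing · Measure – percent inhibition from mP, scaled between DMSO and no-protein wells · Benchmarks – DMSO-treated enzyme wells and wells lacking RBBP9 · Times – preincubation 30 min plus labeling 45 min at 25 °C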
# eIF4E 4G PPI: blocks eIF4E binding to eIF4G; inhibition, % at 21.7 µM; P63073+Q04637; TR-FRET eIF4E-eIF4GI(517-606) binding, 2 h; actives 0.37% (n = 220,000); AID 782;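 note: 0% = full FRET control wells and 100% = background wells lacking eIF4GI fragment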
# NCF1 inh: blocks human p47phox regulatory protein of NADPH oxidases | P14598 | p47phox/p22phox peptide binding, fluorescence polarization, 2 h | inhibition, % at 24.7 µM | actives 0.53% (n = 220,000) | AID 1274;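 note: 0% = p47phox with labelled peptide and 100% = labelled peptide alone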
# Target sequence (P14598 whole entry, looked up): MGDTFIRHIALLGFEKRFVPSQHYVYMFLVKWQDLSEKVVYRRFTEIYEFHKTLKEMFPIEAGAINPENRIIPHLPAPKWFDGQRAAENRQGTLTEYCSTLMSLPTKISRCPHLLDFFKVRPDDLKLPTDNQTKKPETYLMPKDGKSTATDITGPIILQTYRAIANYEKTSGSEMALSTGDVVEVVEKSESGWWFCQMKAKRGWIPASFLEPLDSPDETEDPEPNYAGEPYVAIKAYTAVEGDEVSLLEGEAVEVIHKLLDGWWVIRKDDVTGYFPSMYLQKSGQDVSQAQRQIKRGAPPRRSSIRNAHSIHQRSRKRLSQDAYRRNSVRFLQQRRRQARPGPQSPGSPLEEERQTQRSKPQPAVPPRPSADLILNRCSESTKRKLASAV
# WT yeast gro inh: growth inhibition of WT yeast, mitochondrial fusion screen. mitochondrial fusion phenotypic screen, WT strain. inhibition, % at 10 µM. actives 2.1% (n = 190,000). AID 1362; in the data active = inhibition above about 58%; tested in S. cerevisiae
# EBV gp42 inh: blocks Epstein-Barr virus glycoprotein 42 binding. Q1HVG2. actives 0.42% (n = 220,000). AID 1085. Fluorescence polarization binding assay, mP read-out. inhibition, % (tested at 21.74 µM); in the data active = inhibition above about 50%
# * hit, by the source's call; . = no result given; [ ] = dose if it differs, or a comment.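 Rule for the calls, unless noted: active = inhibition above about 30% (limit read from the data); inactive = the rest.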
SMILES,14-3-3 Bad inh,RBBP9 inh,eIF4E 4G PPI,NCF1 inh,WT yeast gro inh,EBV gp42 inh
OC(COc1ccc(OCC(O)CN2CCCCCC2)cc1)CN1CCCCCC1 (stereo not drawn),0,8,7,-3,-10,-8
O=C(CCCOc1ccc(Cl)cc1Cl)N/N=C/c1ccccc1,6,-3,3,51*,21,-5
Oc1ccc(C2=NNC(=NCc3ccc4c(c3)OCO4)SC2)c(O)c1,-8,-4,-1,-25,-1,-10
COc1cccc(-c2cn3nc(C)c(C)nc3n2)c1,2,-2,5,-64,27,-21
O=C(NCc1cn(-c2ccccc2)nc1-c1ccccc1)c1cc([N+](=O)[O-])cc([N+](=O)[O-])c1,96*,3,-7,-28,0,-21
CCOc1ccc(C(=O)NCC(=O)Nc2ccc(N3CCOCC3)cc2)cc1OCC,-17,0,8,-8,-1,-6
CN1CCN(c2nc(-c3cccnc3)nc3ccccc23)CC1,13,-1,1,0,94*,-11
Cc1ccccc1N=Nc1c(C)[nH]n(-c2ccccc2)c1=O,-9,-6,59*,-10,-6,-9
COC(=O)C1=COC(C)C2CN3CCc4c([nH]c5cc(OC)c(OC)cc45)C3CC12 (stereo not drawn),-6,1,2,-8,.,74*
NC(=O)/C(=C/c1ccco1)C(N)=S,-7,14,-2,-15,.,-5
CC(C(=O)NC(C)(C)C)N1C(=O)c2cccc3cccc(c23)C1=O (stereo not drawn),-6,-10,-2,3,-4,12
CCOc1ccc(C(=O)N/N=C/c2c(C)[nH]c(=O)[nH]c2=O)cc1,-4,-6,0,-3,.,-10
CCOc1ccccc1OCCn1nnc2ccccc21,82*,-14,9,-5,0,-10
Cc1cc2nc(-c3ccc4c(c3)CCC4)ccn2n1,-1,-7,5,1,25,3
COCCN(C(=S)Nc1cc(C)cc(C)c1)C(C)c1cccs1 (stereo not drawn),-4,-6,-3,2,15,7
CCCCCC(=O)Cc1cc(O)cc2c1C(=O)Oc1cc(O)c(C(=O)O)c(CCCCC)c1O2,1,.,-17,-34,.,-17
O=C(CSc1nnc(C2COc3ccccc3O2)o1)NC1CCCCC1 (stereo not drawn),5,-1,-1,-3,2,-10
CCCN1CCC(=NNC(=O)c2ccc(Br)o2)CC1,-9,-6,39*,4,-35,-20
Cc1ccc(C(=O)N2c3ccccc3N(Cc3ccccc3)C(=O)C2(C)C)cc1,-7,-16,9,0,85*,6
COc1ccc(C(NC(=O)/C=C/c2ccco2)c2ccc(OC)c(OC)c2)cc1OC,-9,-2,8,-19,5,-10
Nc1cc(-c2ccc(OC(F)(F)F)cc2)nn1-c1ccc(Cl)c(Cl)c1,-5,6,1,-10,.,2
CSc1ccc(CN2CCN(CC=C(C)C)C(CCO)C2)cc1 (stereo not drawn),6,-7,-3,3,8,0
c1ccc2c(c1)OCCOCCOc1ccccc1OCCOCCO2,-12,-3,1,-3,43,-10
CNC(=S)N/N=C/c1c(C)nn(-c2ccccc2)c1Cl,-2,-6,-4,2,7,-5
O=C(NCc1ccc2c(c1)OCO2)c1ccc(-c2ccc(Cl)cc2)o1,1,-14,3,-9,69*,7
SMILES,14-3-3 Bad inh,RBBP9 inh,eIF4E 4G PPI,NCF1 inh,WT yeast gro inh,EBV gp42 inh
O=C(Nc1nc(-c2ccccn2)cs1)c1ccc2c(c1)OCCO2,-20,1,1,-17,69*,-1
CN(C)/C=C\C(=C/C(=O)C(F)(F)F)Nc1ccccc1Oc1ccccc1,-4,-5,-8,-16,-11,0
Cc1cc(Nc2ccccc2)nc2cc(O)ccc12,25,-10,-1,-6,62*,-3
CNC(=S)Nc1cccc([N+](=O)[O-])c1,-12,-2,2,-5,-14,-10
Cc1ccc(C)c(N2CCN(C(=O)C(Cc3ccccc3)n3cccc3)CC2)c1 (stereo not drawn),9,-10,67*[fluorescence artefact?],-5,62*,-6
O=C(NCc1ccco1)c1c2c(nc3ccccc13)CCC2,.,-5,.,2,10,62*
CCOc1ccc(-c2cc(CCCC(=O)NCc3ccco3)no2)cc1,-1,-3,-1,33*,12,-17
Cc1cc(Cl)ccc1OCCCC(=O)Nc1cccnc1,75*,-6,7,-3,5,-7
CCCCN(C)C(=O)c1cc2cc3ccc(OC)cc3nc2s1,84*[fluorescence artefact?],4,1,-4,28,4
O=C(Nc1ccc([N+](=O)[O-])cn1)c1cc(-c2cccc(Cl)c2)nc2ccccc12,1,-4,2,-49,10,-23
C=CCn1c(-c2cc3c(s2)CCC(CC)C3)n[nH]c1=S (stereo not drawn),-10,-6,-2,-13,74*,-8
Cc1nn(Cc2ccccc2Cl)c(C)c1NC(=O)NC12CC3CC(CC(C3)C1)C2,-12,-7,1,3,73*,15
O=[N+]([O-])c1ccc(-c2cn3nc(-c4ccccc4)c(-c4ccccc4)nc3n2)cc1,3,-8,0,-37,.,111*
CCCCCCc1cc2cc(C(N)=O)c(=N)oc2cc1O,15,-6,-5,-8,82*,103*
Nc1nc(NC(=O)c2cccs2)nn1-c1ccccc1,82*,-4,5,-5,36,5
NC(=O)CSc1nnc(-c2cccc(S(=O)(=O)N3CCCCC3)c2)o1,84*,7,3,-2,.,-10
CC(C)(C)c1ccc(C(O)CCCN2CCC(C(O)(c3ccccc3)c3ccccc3)CC2)cc1 (stereo not drawn),-6,-7,1,-4,92*,-13
CCN(CC)C(=O)C1CCCN(Cc2ccc3c(c2)OCO3)C1 (stereo not drawn),44,-10,-1,3,2,-6
CCOC(=O)/C(=C\c1cccnc1)C(=O)c1cc(C(C)=O)c(Nc2ccccc2)s1,-2,-8,-1,-6,84*,-9
COc1ccc(C(=O)Nc2ccccc2C(N)=O)cc1,27,-11,100*[fluorescence artefact?],-11,40,-2
CCOc1ccc(N(CC(=O)N2CCN(c3ccccc3)CC2)S(=O)(=O)c2c(C)noc2C)cc1,4,1,0,43*,-1,-11
CCOC(=O)c1cnc(-c2ccccc2)nc1-c1ccccc1,1,-3,-1,-5,65*,0
CC(NC(=S)NCc1ccc(F)cc1)C12CC3CC(CC(C3)C1)C2 (stereo not drawn),-8,-1,-3,-5,77*,5
CC(=O)OCCCNc1cc(Sc2nc3ccccc3s2)c2nonc2c1[N+](=O)[O-],1,-1,-44,-19,97*,78*

# High-throughput results from PubChem BioAssay.
